The values that follow come from ChEMBL document CHEMBL3045292, “Synthesis and herbicidal activity of 2-(7-fluoro-3-oxo- 3,4-dihydro-2H-benzo[b][1,4]oxazin-6-yl)isoindoline-1,3-diones” (J Agric Food Chem, 2005).

Test [1] has as its system Amaranthus blitum. The test can be described thus: Herbicidal activity against Amaranthus blitum assessed as weed growth inhibition at 75 g/ha post-emergence treatment […]. It counts as functional. The settings on record: read-out: GI. An outline of the steps: (§1)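 Pot-grown plants in the greenhouse, in clay soil (pH 6.5, 1.6% organic matter, 37.3% clay, CEC 12.1 cmol/kg). Compound was made up as a 100 g/L emulsified concentrate (DMF, Tween-80), diluted in water and sprayed at 75 g ai/ha. Pre-emergence spraying was 24 h after sowing; post-emergence at two-leaf (dicots) or one-leaf (monocots) stage. Untreated and DMF controls. Percent growth inhibition scored visually 15 days post-treatment.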

Test [2] has as its system Echinochloa crus-galli. The test can be described thus: Herbicidal activity against Echinochloa crus-galli (barnyard grass) (barnyard grass) assessed as weed growth inhibition at 75 g/ha post-emergence treatment […]. The settings on record: read-out: GI. It counts as functional. In outline:
as §1

The subject of test [3] is Digitaria sanguinalis. Put plainly: Herbicidal activity against crabgrass Digitaria sanguinalis(hairy crabgrass) assessed as weed growth inhibition at 75 g/ha pre-emergence treatment […]. It is filed as functional. The settings on record: read-out: GI. An outline of the steps:
as §1

The subject of test [4] is Setaria viridis. The test can be described thus: Herbicidal activity against Setaria viridis (green foxtail) assessed as weed growth inhibition at 75 g/ha pre-emergence treatment […]. It counts as functional. The settings on record: read-out: GI. An outline of the steps: as §1
Test [5] deals with Amaranthus blitum. Put plainly: Herbicidal activity against Amaranthus blitum assessed as weed growth inhibition at 75 g/ha pre-emergence treatment […]. It is filed as functional. The following applies: read-out: GI. In outline:
as §1

Test [6] has as its system Abutilon theophrasti. The test can be described thus: Herbicidal activity against Abutilon theophrasti (velvetleaf) assessed as weed growth inhibition at 75 g/ha post-emergence treatment […]. The settings on record: read-out: GI. It is filed as functional. An outline of the steps:
as §1

Test [7] has as its system Setaria viridis. The test can be described thus: Herbicidal activity against Setaria viridis (green foxtail) assessed as weed growth inhibition at 75 g/ha post-emergence treatment […]. It is filed as functional. The following applies: read-out: GI. An outline of the steps: as §1
Test [8] has as its system Echinochloa crus-galli. The test can be described thus: Herbicidal activity against Echinochloa crus-galli (barnyard grass) (barnyard grass) assessed as weed growth inhibition at 75 g/ha pre-emergence treatment […]. It is filed as functional. The following applies: read-out: GI. An outline of the steps:
as §1

The subject of test [9] is Digitaria sanguinalis. The test can be described thus: Herbicidal activity against crabgrass Digitaria sanguinalis(hairy crabgrass) assessed as weed growth inhibition at 75 g/ha post-emergence treatment […]. It counts as functional. The settings on record: read-out: GI. An outline of the steps: as §1
Test [10] deals with Abutilon theophrasti. Put plainly: Herbicidal activity against Abutilon theophrasti (velvetleaf) assessed as weed growth inhibition at post-emergence treatment […]. It is filed as functional, organism-based. An outline of the steps: as §1
Test [11] concerns Chenopodium album. Put plainly: Herbicidal activity against fat hen Chenopodium album assessed as weed growth inhibition at 75 g/ha post-emergence treatment […]. It counts as functional. The following applies: read-out: GI. An outline of the steps: as §1
For test [12], the system named is Chenopodium album. Put plainly: Herbicidal activity against fat hen Chenopodium album assessed as weed growth inhibition at 75 g/ha pre-emergence treatment […]. It is filed as functional. The settings on record: read-out: GI. An outline of the steps: as §1
Test [13] deals with Abutilon theophrasti. Put plainly: Herbicidal activity against Abutilon theophrasti (velvetleaf) assessed as weed growth inhibition at 75 g/ha pre-emergence treatment […]. It is filed as functional. The settings on record: read-out: GI. In outline:
as §1

Test [14] relates to Digitaria sanguinalis. Put plainly: Herbicidal activity against crabgrass Digitaria sanguinalis(hairy crabgrass) assessed as weed growth inhibition at post-emergence treatment […]. It counts as functional, organism-based. An outline of the steps: as §1

On to `O=C1COc2cc(F)c(N3C(=O)c4cccc(F)c4C3=O)cc2N1CC#CI`, for which the inhibition of growth at 75 g/ha in the test on Amaranthus blitum [1] was more than 80%; with Echinochloa crus-galli [2], more than 80%; in the test on Digitaria sanguinalis [3], less than 50%; with Setaria viridis [4], less than 50%; with Amaranthus blitum [5] it was more than 80%; in the test on Abutilon theophrasti [6], more than 80%. Also, the inhibition of growth at 75 g/ha with Setaria viridis [7] was more than 80%; in the test on Echinochloa crus-galli [8] it was less than 50%; in the test on Digitaria sanguinalis [9], more than 80%; with Chenopodium album [11] it was more than 80%; in the test on Chenopodium album [12] it was more than 80%; in the test on Abutilon theophrasti [13], more than 80%. Further, the IC50 with Abutilon theophrasti [10] is 7.2 g/ha; with Digitaria sanguinalis [14], 40 g/ha.
For `C#CCN1C(=O)C(C)Oc2cc(F)c(N3C(=O)c4ccccc4C3=O)cc21` (centres undefined), the inhibition of growth at 75 g/ha in the test with Amaranthus blitum [1] was more than 80%; in the test with Echinochloa crus-galli [2], less than 50%; in the test on Digitaria sanguinalis [3], less than 50%; in the test on Setaria viridis [4] it was less than 50%; in the test with Amaranthus blitum [5] it was more than 80%; in the test on Abutilon theophrasti [6], more than 80%. The inhibition of growth at 75 g/ha was less than 50% in the test with Setaria viridis [7]; less than 50% in the test on Echinochloa crus-galli [8]; less than 50% in the test on Digitaria sanguinalis [9]; more than 80% in the test on Chenopodium album [11]; more than 80% with Chenopodium album [12]; more than 80% in the test on Abutilon theophrasti [13]. Also, the IC50 in the test with Abutilon theophrasti [10] was found to be 7.5 g/ha; with Digitaria sanguinalis [14] it was 161 g/ha.
As for `CC1Oc2cc(F)c(N3C(=O)c4ccccc4C3=O)cc2N(CC#CI)C1=O` (centres undefined), the inhibition of growth at 75 g/ha in the test on Amaranthus blitum [1] is more than 80%; with Echinochloa crus-galli [2], less than 50%; with Digitaria sanguinalis [3], more than 80%; with Setaria viridis [4] it was more than 80%; in the test on Amaranthus blitum [5] it was more than 80%; in the test with Abutilon theophrasti [6], more than 80%. Further, the inhibition of growth at 75 g/ha was less than 50% with Setaria viridis [7]; more than 80% with Echinochloa crus-galli [8]; 50% in the test on Digitaria sanguinalis [9]; more than 80% in the test with Chenopodium album [11]; more than 80% with Chenopodium album [12]; more than 80% in the test on Abutilon theophrasti [13]. Moreover, the figures for the IC50 in the test with Abutilon theophrasti [10] and with Digitaria sanguinalis [14] were 7.4 g/ha and 60 g/ha, respectively.
With `CC1Oc2cc(F)c(N3C(=O)c4cccc(F)c4C3=O)cc2N(CC#CI)C1=O` (centres undefined), the inhibition of growth at 75 g/ha in the test with Amaranthus blitum [1] is more than 80%; in the test with Echinochloa crus-galli [2], less than 50%; with Digitaria sanguinalis [3] it was less than 50%; in the test on Setaria viridis [4], less than 50%; in the test with Amaranthus blitum [5], more than 80%; with Abutilon theophrasti [6], more than 80%. Also, the inhibition of growth at 75 g/ha with Setaria viridis [7] was less than 50%; with Echinochloa crus-galli [8], less than 50%; in the test on Digitaria sanguinalis [9], less than 50%; in the test with Chenopodium album [11] it was more than 80%; in the test on Chenopodium album [12], more than 80%; in the test with Abutilon theophrasti [13] it was more than 80%. Moreover, the IC50 is 7.5 g/ha in the test on Abutilon theophrasti [10] and 238 g/ha in the test with Digitaria sanguinalis [14].
Regarding `Cc1ccc2c(c1)C(=O)N(c1cc3c(cc1F)OC(C)C(=O)N3CC#CI)C2=O` (centres undefined), the inhibition of growth at 75 g/ha with Amaranthus blitum [1] is more than 80%; in the test on Echinochloa crus-galli [2], less than 50%; in the test with Digitaria sanguinalis [3], less than 50%; with Setaria viridis [4], less than 50%; with Amaranthus blitum [5] it was more than 80%; in the test with Abutilon theophrasti [6], more than 80%. For the same compound, the inhibition of growth at 75 g/ha in the test on Setaria viridis [7] was less than 50%; in the test with Echinochloa crus-galli [8] it was less than 50%; in the test with Digitaria sanguinalis [9] it was less than 50%; in the test with Chenopodium album [11] it was more than 80%; with Chenopodium album [12] it was more than 80%; in the test on Abutilon theophrasti [13] it was more than 80%. Further, the figures for the IC50 with Abutilon theophrasti [10] and in the test with Digitaria sanguinalis [14] were 30 g/ha and more than 1800 g/ha, respectively.
As for `O=C1COc2cc(F)c(N3C(=O)C4=C(CCCC4)C3=O)cc2N1CC#CI`, the inhibition of growth at 75 g/ha with Amaranthus blitum [1], in the test on Echinochloa crus-galli [2], with Digitaria sanguinalis [3], in the test with Setaria viridis [4], with Amaranthus blitum [5] and in the test with Abutilon theophrasti [6] was more than 80% in each case. Also, the inhibition of growth at 75 g/ha with Setaria viridis [7], in the test with Echinochloa crus-galli [8], in the test with Digitaria sanguinalis [9], with Chenopodium album [11], in the test with Chenopodium album [12] and with Abutilon theophrasti [13] was more than 80% each time. The IC50 with Abutilon theophrasti [10] is 2.3 g/ha; with Digitaria sanguinalis [14], 3.8 g/ha.
With `C#CCN1C(=O)COc2cc(F)c(N3C(=O)c4cccc([N+](=O)[O-])c4C3=O)cc21`, the inhibition of growth at 75 g/ha in the test on Amaranthus blitum [1], in the test with Echinochloa crus-galli [2], with Digitaria sanguinalis [3], in the test on Setaria viridis [4], with Amaranthus blitum [5] and with Abutilon theophrasti [6] was less than 50% in each case. Further, the inhibition of growth at 75 g/ha in the test with Setaria viridis [7], in the test on Echinochloa crus-galli [8], in the test on Digitaria sanguinalis [9], in the test on Chenopodium album [11], in the test with Chenopodium album [12] and in the test with Abutilon theophrasti [13] was less than 50% each time. Also, the figures for the IC50 in the test with Abutilon theophrasti [10] and with Digitaria sanguinalis [14] were 300 g/ha and 210 g/ha, respectively.
On to `CN1C(=O)COc2cc(F)c(N3C(=O)c4ccc(F)cc4C3=O)cc21`, for which the inhibition of growth at 75 g/ha with Amaranthus blitum [1], with Echinochloa crus-galli [2], with Digitaria sanguinalis [3], in the test on Setaria viridis [4], with Amaranthus blitum [5] and with Abutilon theophrasti [6] was less than 50% each time. Also, the inhibition of growth at 75 g/ha with Setaria viridis [7], in the test on Echinochloa crus-galli [8], in the test on Digitaria sanguinalis [9], in the test on Chenopodium album [11], with Chenopodium album [12] and with Abutilon theophrasti [13] was less than 50% each time. Besides, the figures for the IC50 with Abutilon theophrasti [10] and in the test with Digitaria sanguinalis [14] were 161 g/ha and 172 g/ha, respectively.
Take `CN1C(=O)COc2cc(F)c(N3C(=O)c4cccc(F)c4C3=O)cc21`: the inhibition of growth at 75 g/ha with Amaranthus blitum [1] is more than 80%; in the test on Echinochloa crus-galli [2], less than 50%; in the test on Digitaria sanguinalis [3], less than 50%; in the test on Setaria viridis [4], less than 50%; in the test with Amaranthus blitum [5], 50%; in the test with Abutilon theophrasti [6], more than 80%. For the same compound, the inhibition of growth at 75 g/ha in the test with Setaria viridis [7] is less than 50%; in the test with Echinochloa crus-galli [8], less than 50%; in the test on Digitaria sanguinalis [9], less than 50%; in the test with Chenopodium album [11], more than 80%; in the test on Chenopodium album [12], 50%; in the test with Abutilon theophrasti [13], 50%. The results for the IC50 in the test with Abutilon theophrasti [10] and in the test with Digitaria sanguinalis [14] were 45 g/ha and more than 1800 g/ha, respectively.
With `C#CCN1C(=O)C(C)Oc2cc(F)c(N3C(=O)c4ccc(C)cc4C3=O)cc21` (centres undefined), the inhibition of growth at 75 g/ha is more than 80% in the test with Amaranthus blitum [1]; less than 50% in the test with Echinochloa crus-galli [2]; less than 50% in the test on Digitaria sanguinalis [3]; less than 50% in the test on Setaria viridis [4]; more than 80% in the test with Amaranthus blitum [5]; more than 80% with Abutilon theophrasti [6]. The inhibition of growth at 75 g/ha is less than 50% in the test on Setaria viridis [7]; less than 50% in the test on Echinochloa crus-galli [8]; less than 50% in the test with Digitaria sanguinalis [9]; more than 80% in the test with Chenopodium album [11]; more than 80% in the test with Chenopodium album [12]; more than 80% with Abutilon theophrasti [13]. Also, the IC50 was determined as 18 g/ha in the test on Abutilon theophrasti [10] and 393 g/ha in the test with Digitaria sanguinalis [14].
For `C#CCN1C(=O)C(C)Oc2cc(F)c(N3C(=O)c4cccc(F)c4C3=O)cc21` (centres undefined), the inhibition of growth at 75 g/ha with Amaranthus blitum [1], with Echinochloa crus-galli [2], in the test with Digitaria sanguinalis [3], with Setaria viridis [4], in the test with Amaranthus blitum [5] and in the test on Abutilon theophrasti [6] was more than 80% each time. For the same compound, the inhibition of growth at 75 g/ha with Setaria viridis [7], in the test with Echinochloa crus-galli [8], in the test on Digitaria sanguinalis [9], in the test with Chenopodium album [11], with Chenopodium album [12] and with Abutilon theophrasti [13] was more than 80% in each case. The IC50 with Abutilon theophrasti [10] came to 7.7 g/ha; with Digitaria sanguinalis [14], 42 g/ha.
